Reference: ChEMBL document CHEMBL3414565, “Discovery of novel AHLs as potent antiproliferative agents” (Eur J Med Chem, 2015)

Assays:
[1] = test system: MCF7; assay: Cell cycle arrest in human MCF7 cells assessed as accumulation at G1/G0 phase at 8 uM after 12 hrs by propidium iodide staining-based flow cytometry (reference value: 60.51%); format: functional
[2] = test system: MCF7; assay: Induction of apoptosis in human MCF7 cells assessed as necrotic cells at 2 uM after 24 hrs by annexin V-FITC/propidium iodide staining-based flow cytometry (reference value: 6.2%); format: functional
Summary of the method: (§1)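 MCF-7 cells were plated at 5.0 × 10^6 cells/mL and held 12 or 24 h at 37 °C. Exponentially growing cells then received complete medium (blank) or compound at 0, 2, 4 or 8 for 12 or 24 h. Harvested cells were stained with Annexin V-FITC/PI and analysed by flow cytometry. Quadrants were scored as live, early apoptotic (annexin+/PI−), late apoptotic (double positive) and damaged (PI+ only).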

[3] = test system: MCF7; assay: Induction of apoptosis in human MCF7 cells assessed as late apoptotic cells at 2 uM after 12 hrs by annexin V-FITC/propidium iodide staining-based flow cytometry (reference value: 2.7%); format: functional; summary of the method: as §1
[4] = test system: MCF7; assay: Induction of apoptosis in human MCF7 cells assessed as late apoptotic cells at 4 uM after 24 hrs by annexin V-FITC/propidium iodide staining-based flow cytometry (reference value: 2.1%); format: functional; summary of the method: as §1
[5] = test system: MCF7; assay: Induction of apoptosis in human MCF7 cells assessed as necrotic cells at 4 uM after 12 hrs by annexin V-FITC/propidium iodide staining-based flow cytometry (reference value: 4.7%); format: functional; summary of the method: as §1
[6] = test system: MCF7; assay: Induction of apoptosis in human MCF7 cells assessed as necrotic cells at 8 uM after 24 hrs by annexin V-FITC/propidium iodide staining-based flow cytometry (reference value: 6.2%); format: functional; summary of the method: as §1
[7] = test system: MCF7; assay: Cell cycle arrest in human MCF7 cells assessed as accumulation at G2/M phase after 12 to 24 hrs by propidium iodide staining-based flow cytometry; format: functional
[8] = test system: MCF7; assay: Induction of apoptosis in human MCF7 cells assessed as viable cells at 4 uM after 12 hrs by annexin V-FITC/propidium iodide staining-based flow cytometry (reference value: 85.4%); format: functional; settings: MCF7, 12 h, read-out: Activity; summary of the method: as §1
[9] = test system: MCF7; assay: Induction of apoptosis in human MCF7 cells assessed as early apoptotic cells at 8 uM after 12 hrs by annexin V-FITC/propidium iodide staining-based flow cytometry (reference value: 7.2%); format: functional; summary of the method: as §1
[10] = test system: MCF7; assay: Induction of apoptosis in human MCF7 cells assessed as early apoptotic cells at 2 uM after 12 hrs by annexin V-FITC/propidium iodide staining-based flow cytometry (reference value: 7.2%); format: functional; summary of the method: as §1
[11] = test system: MCF7; assay: Induction of apoptosis in human MCF7 cells assessed as early apoptotic cells at 4 uM after 24 hrs by annexin V-FITC/propidium iodide staining-based flow cytometry (reference value: 4.5%); format: functional; summary of the method: as §1
[12] = test system: MCF7; assay: Induction of apoptosis in human MCF7 cells assessed as viable cells at 4 uM after 24 hrs by annexin V-FITC/propidium iodide staining-based flow cytometry (reference value: 87.1%); format: functional; settings: MCF7, 24 h, read-out: Activity; summary of the method: as §1
[13] = test system: MGC-803; assay: Cytotoxicity against human MGC803 cells after 72 hrs by MTT assay; format: functional, cell-based; settings: MGC-803, 72 h
Summary of the method: (§2)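 Cells were grown in RPMI1640 and seeded at 5 × 10^3 cells/well, then left 24 h at 37 °C. Medium was replaced with fresh medium holding a range of compound concentrations, from 10 mM DMSO stocks with final DMSO at most 0.1%. Exposure lasted 72 h. MTT (5 mg/mL) was added for 4 h at 37 °C, formazan was dissolved in DMSO and A570 was read. IC50 came from dose-response curves as mean ± SD of three independent experiments.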

[14] = test system: MCF7; assay: Cell cycle arrest in human MCF7 cells assessed as accumulation at S phase at 4 uM after 24 hrs by propidium iodide staining-based flow cytometry (reference value: 40.08%); format: functional
[15] = test system: MCF7; assay: Cell cycle arrest in human MCF7 cells assessed as accumulation at G2/M phase at 4 uM after 12 hrs by propidium iodide staining-based flow cytometry (reference value: 16.53%); format: functional
[16] = test system: SMMC-7721; assay: Cytotoxicity against human SMMC7721 cells after 72 hrs by MTT assay; format: functional, cell-based; settings: SMMC-7721, 72 h; summary of the method: as §2
[17] = test system: MCF7; assay: Induction of apoptosis in human MCF7 cells assessed as late apoptotic cells at 4 uM after 12 hrs by annexin V-FITC/propidium iodide staining-based flow cytometry (reference value: 2.7%); format: functional; summary of the method: as §1
[18] = test system: MCF7; assay: Induction of apoptosis in human MCF7 cells assessed as early apoptotic cells at 2 uM after 24 hrs by annexin V-FITC/propidium iodide staining-based flow cytometry (reference value: 4.5%); format: functional; summary of the method: as §1
[19] = test system: MCF7; assay: Induction of apoptosis in human MCF7 cells assessed as viable cells at 2 uM after 24 hrs by annexin V-FITC/propidium iodide staining-based flow cytometry (reference value: 87.1%); format: functional; settings: MCF7, 24 h, read-out: Activity; summary of the method: as §1

For `O=C(CSC(=S)N[C@H]1CCOC1=O)Nc1ccc(C(=O)/C=C/c2ccccc2Cl)cc1`, the Activity [1] was 46.48%, the Activity [2] was 5.7% and the Activity [3] was 1.7%. It also gave an Activity [4] of 3%, an Activity [5] of 5.6% and an Activity [6] of 4.8%. The Activity [7] was “Dose-dependent effect”, the viability at 4 µM [8] was 77.9% and the Activity [9] was 19%. It also gave an Activity [10] of 11.4%, an Activity [11] of 23.6% and a viability at 4 µM [12] of 69.3%. For the same molecule, the IC50 [13] was 12.3 µM, the Activity [14] was 20.43% and the Activity [15] was 20.51%. It also gave an IC50 [16] of 20.4 µM, an Activity [17] of 1.7% and an Activity [18] of 16.4%. It also gave a viability at 2 µM [19] of 75.8%.
